Laboratory results published in ChEMBL document CHEMBL4229470, “Synthetic molecules for disruption of the MYC protein-protein interface” (Bioorg Med Chem, 2018).
≈ marks a conversion by molar mass, not a printed value. Calls of active or inactive are those of the source. No cut-off for these calls is given here.

Key:
[1] = AUC (0 to infinity) in C57Bl6 mouse at 10 mg/kg, iv by LC-MS analysis; assay type: ADME, organism-based; design: dose 10 mg/kg, route intravenous, time infinity; settings: in vivo
In short: (§1)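 Pharmacokinetic parameters determined in C57Bl6 mice.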

[2] = MRT in C57Bl6 mouse at 10 mg/kg, iv by LC-MS analysis; assay type: ADME, organism-based; settings: in vivo; in short: as §1
[3] = target: Myc proto-oncogene protein (Homo sapiens) (UniProt P01106); assay: Binding affinity to His-tagged Myc (unknown origin) expressed in Escherichia coli BL21 at 10 uM by Bio-FET analysis relative to KJ-Pyr-9
Chain of Myc proto-oncogene protein (Homo sapiens) (P01106 whole entry): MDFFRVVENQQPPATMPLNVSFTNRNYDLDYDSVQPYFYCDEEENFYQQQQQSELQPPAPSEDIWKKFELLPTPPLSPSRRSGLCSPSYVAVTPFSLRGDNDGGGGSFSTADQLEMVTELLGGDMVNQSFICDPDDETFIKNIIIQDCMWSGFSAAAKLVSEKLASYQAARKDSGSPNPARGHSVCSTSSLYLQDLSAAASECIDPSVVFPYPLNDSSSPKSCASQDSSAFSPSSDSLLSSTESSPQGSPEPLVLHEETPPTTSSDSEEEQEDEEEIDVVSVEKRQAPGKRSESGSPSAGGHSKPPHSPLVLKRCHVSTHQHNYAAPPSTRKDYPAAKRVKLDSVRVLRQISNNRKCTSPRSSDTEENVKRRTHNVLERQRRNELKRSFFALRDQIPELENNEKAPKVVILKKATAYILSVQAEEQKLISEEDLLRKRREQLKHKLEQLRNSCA
In short: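 His-tagged MYC bHLH construct immobilized on a Bio-FET chip. Compounds at 10 μM in 3% DMSO in MES buffer; chip response at 10 μM normalized to a 10 μM reference ligand (saturating, maximal signal) run on each chip.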

c-Myc/Max (Homo sapiens) [4] = target: T1, c-Myc/Max (Homo sapiens) (UniProt P01106+P61244); assay: Inhibition of biotin-labeled EBOX dsDNA binding to Myc-Max (unknown origin) at 10 uM preincubated for 15 mins followed by test compound-protein mixture addition to biotin-labeled EBOX dsDNA immobilized chip measured over 2.5 mins by SPR analysis; assay type: protein-complex assay
In short: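 SPR. Disulfide-stabilized MYC-MAX dimer incubated with compound at 10 μM, then flowed over a DNA chip surface; sensorgram perturbation compared with vehicle control.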

[5] = target: Protein max (Homo sapiens) (UniProt P61244); assay: Binding affinity to His-tagged monomeric Max (unknown origin) expressed in Escherichia coli BL21 at 10 uM by Bio-FET analysis
Chain of Protein max (Homo sapiens) (P61244 whole entry): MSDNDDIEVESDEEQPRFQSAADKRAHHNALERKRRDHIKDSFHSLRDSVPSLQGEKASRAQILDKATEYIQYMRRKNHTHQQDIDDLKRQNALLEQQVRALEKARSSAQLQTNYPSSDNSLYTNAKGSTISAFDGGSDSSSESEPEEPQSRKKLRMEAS
In short: (§2)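 Bio-FET chip screening at 10 μM against monomeric MAX (mMAX), MYC-MAX and MAX-MAX dimers. Heterodimers stabilized by a disulfide through a C-terminal cysteine introduced into the MYC bHLH and MAX constructs.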

[6] = target: Protein max (Homo sapiens) (UniProt P61244); assay: Binding affinity to His-tagged dimeric Max (unknown origin) expressed in Escherichia coli BL21 at 10 uM by Bio-FET analysis; in short: as §2
c-Myc/Max (Homo sapiens) [7] = target: T1, c-Myc/Max (Homo sapiens); assay: Binding affinity to His-tagged Myc/Max (unknown origin) expressed in Escherichia coli BL21 at 10 uM by Bio-FET analysis; in short: as §2
[8] = Drug metabolism in rat liver microsomes assessed as oxidized furan ion formation by measuring parent compound remaining at 5 uM after 25 mins by LC-MS analysis; assay type: ADME, microsome
In short: (§3)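 Compounds incubated with rat liver microsomes at 37 °C for the indicated times; mass analysis monitoring the oxidized furan ion; recovery calculated from the AUC of the extracted ion.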

[9] = Drug metabolism in rat liver microsomes assessed as oxidized furan ion formation by measuring parent compound remaining at 5 uM after 3 mins by LC-MS analysis; assay type: ADME, microsome; settings: 0.05 h; in short: as §3
[10] = Drug metabolism in rat liver microsomes assessed as oxidized furan ion formation by measuring parent compound remaining at 5 uM after 45 mins by LC-MS analysis; assay type: ADME, microsome; settings: 0.75 h; in short: as §3
Mus musculus = assay: AUMC (0 to infinity) in C57Bl6 mouse at 10 mg/kg, iv by LC-MS analysis; assay type: ADME, organism-based; settings: in vivo; in short: as §1
[11] = Drug metabolism in rat liver microsomes assessed as oxidized furan ion formation by measuring parent compound remaining at 5 uM after 15 mins by LC-MS analysis; assay type: ADME, microsome; settings: 0.25 h; in short: as §3
[12] = Drug metabolism in rat liver microsomes assessed as oxidized furan ion formation by measuring parent compound remaining at 5 uM after 7 mins by LC-MS analysis; assay type: ADME, microsome; in short: as §3
[13] = Clearance in C57Bl6 mouse at 10 mg/kg, iv by LC-MS analysis; assay type: ADME, organism-based; settings: in vivo; in short: as §1
dsDNA = assay: Binding affinity to biotin-labeled EBOX dsDNA (unknown origin) at 10 uM measured over 2.5 mins by SPR analysis; assay type: nucleic-acid assay
In short: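 SPR check of compound alone flowed over the DNA surface, without protein.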

[14] = Solubility in pH 6 MES buffer by dynamic light scattering assay; assay type: physicochemical
In short: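 Dynamic light scattering in MES, pH 6.0, with <0.1% DMSO.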

[15] = Terminal half life in C57Bl6 mouse at 10 mg/kg, iv by LC-MS analysis; assay type: ADME, organism-based; settings: in vivo, read-out: beta t1/2 (converted); in short: as §1
[16] = MRT in rat at 1 mg/kg, iv; assay type: ADME, organism-based; settings: in vivo
[17] = Terminal half life in rat at 1 mg/kg, iv; assay type: ADME, organism-based; settings: in vivo, read-out: beta t1/2 (converted)
Rattus norvegicus = assay: AUMC (0 to infinity) in rat at 1 mg/kg, iv; assay type: ADME, organism-based; settings: in vivo
[18] = Clearance in rat at 1 mg/kg, iv; assay type: ADME, organism-based; settings: in vivo
[19] = AUC (0 to infinity) in rat at 1 mg/kg, iv; assay type: ADME, organism-based; design: dose 1 mg/kg, time infinity, route intravenous; settings: in vivo
[20] = Volume of distribution at steady state in C57Bl6 mouse at 10 mg/kg, iv by LC-MS analysis; assay type: ADME, organism-based; settings: in vivo; in short: as §1

SMILES	Activity [3] [%]	inhibition (c-Myc/Max (Homo sapiens) [4])	Activity [5]	Activity [6]	Activity (c-Myc/Max (Homo sapiens) [7])	Activity (dsDNA)	solubility [14] [µM]	also measured
NC(=O)c1ccc(-c2cc(-c3ccc(-c4nccs4)cc3)nc(-c3ccco3)c2)cc1	97	Active	inactive	inactive	inactive	inactive		AUC(0-inf) [1]: 44000 ng·h/mL; MRT [2]: 4.3 h; Stability [8]: 67.5%; Stability [9]: 84.31%; Stability [10]: 62.23%; AUMC (Mus musculus): 190000 ng·h/mL; Stability [11]: 74.39%; Stability [12]: 80.8%; clearance [13]: 3.8 mL/min/kg
COc1ccc(-c2cc(-c3ccc(C(N)=O)cc3)nc(-c3ccccc3)n2)cc1	0	inactive	inactive	inactive	inactive	inactive	< 1	
N#Cc1ccc(-c2cc(-c3ccc(C(N)=O)cc3)cc(-c3ccco3)n2)cc1	106	Active	inactive	inactive	inactive	inactive	10 (≈ 3.65 µg/mL)	
Cn1nncc1-c1cc(-c2ccc(C(N)=O)cc2)cc(-c2ccc(C#N)cc2)n1	55	Active	inactive	inactive	inactive	inactive	32 (≈ 12.2 µg/mL)	
N#Cc1ccc(-c2cc(-c3ccc(-c4nnn[nH]4)cc3)cc(-c3ccco3)n2)cc1	92	Active	inactive	inactive	inactive	inactive	18 (≈ 7.03 µg/mL)	
N#Cc1ccc(-c2cc(-c3ccc(C(N)=O)cc3)nc(-c3ccco3)n2)cc1	66	Active	inactive	inactive	inactive	inactive	8 (≈ 2.93 µg/mL)	
N#Cc1ccc(-c2cc(-c3ccc(C(=O)NN)cc3)cc(-c3ccco3)n2)cc1	0	inactive	inactive	inactive	inactive	inactive	500 (≈ 190 µg/mL)	
Cn1ccnc1-c1cc(-c2ccc(C(N)=O)cc2)cc(-c2ccc(C#N)cc2)n1	41	Active	inactive	inactive	inactive	inactive	8 (≈ 3.04 µg/mL)	
c1coc(-c2cc(-c3nccs3)cc(-c3ccc(-c4nccs4)cc3)n2)c1	188	Active	inactive	inactive	inactive	inactive	< 1	
NC(=O)c1ccc(-c2cc(-c3ccc([N+](=O)[O-])cc3)nc(-c3ccco3)c2)cc1			inactive	inactive		inactive	8 (≈ 3.08 µg/mL)	AUC(0-inf) [1]: 1450 ng·h/mL; MRT [2]: 0.94 h; half-life [15]: 1 h; MRT [16]: 1.7 h; half-life [17]: 1.6 h; AUMC (Rattus norvegicus): 427 ng·h/mL; clearance [18]: 65 mL/min/kg; Stability [8]: 20.91%; Stability [9]: 49.69%; AUC(0-inf) [19]: 258 ng·h/mL; Stability [10]: 22%; AUMC (Mus musculus): 1360 ng·h/mL; Stability [11]: 25.88%; Stability [12]: 31.47%; clearance [13]: 115 mL/min/kg; Vd [20]: 6.44 L/kg
CNC(=O)c1ccc(-c2cc(-c3ccc(C#N)cc3)nc(-c3ccco3)c2)cc1	3.2	Active	inactive	inactive	inactive	inactive	25 (≈ 9.49 µg/mL)	
N#Cc1ccc(-c2cc(-c3ccc(C(N)=O)cc3)cc(-c3cnco3)n2)cc1	0	inactive	inactive	inactive	inactive	inactive	250 (≈ 91.6 µg/mL)	
N#Cc1ccc(-c2cc(-c3ccc(C(N)=O)cc3)nc(-c3cc[n+]([O-])cc3)n2)cc1	0	inactive	inactive	inactive	inactive	inactive	25 (≈ 9.84 µg/mL)	
CS(=O)(=O)NC(=O)c1ccc(-c2cc(-c3ccc(C#N)cc3)nc(-c3ccco3)c2)cc1	76	Active	inactive	inactive	inactive	inactive	32 (≈ 14.2 µg/mL)	
N#Cc1ccc(-c2cc(-c3ccc(C(N)=O)cc3)cc(-c3cccc(F)c3)n2)cc1	0	inactive	inactive	inactive	inactive	inactive	2 (≈ 0.787 µg/mL)	
N#Cc1ccc(-c2cc(-c3ccc(C(N)=O)cc3)cc(-c3cncs3)n2)cc1	79	Active	inactive	inactive	inactive	inactive	64 (≈ 24.5 µg/mL)	
NC(=O)c1ccc(-c2cc(-c3ccc(-c4cnco4)cc3)nc(-c3ccco3)c2)cc1	154	Active	inactive	inactive	inactive	inactive	15 (≈ 6.11 µg/mL)	
